Assay results taken from ChEMBL document CHEMBL4513216, “Probing the Open Global Health Chemical Diversity Library for Multistage-Active Starting Points for Next-Generation Antimalarials” (ACS Infect Dis, 2020).

Assay: Toxicity liver stage against HepG2, at 10uM
Assay type: cell-based
Set-up: test concentration 10 uM, cell line HepG2-A16-CD81EGFP
Conditions: human, HepG2-A16-CD81EGFP cells; read-out: INHIBITION
How it was run: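 Uninfected HepG2-A16-CD81EGFP cells, 3 × 10^3 per well, 1536-well, plated on prespotted compound at 10 μM final, parasite-free screening media added to match infected plates; puromycin 10 μM positive, DMSO 0.5% negative; run in parallel with 48 h PbLuc assay at 37 °C, 5% CO2; viability by CellTiter-Glo luminescence, normalized to controls.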

Compound	cytotoxicity at 10 µM
CS(=O)(=O)N1CCN(Cc2ccc(F)cc2Br)CC1	0.0667%
CC(C)(C)c1cn(C[C@H]2CC3CCN2C[C@@H]3C(=O)N2CCOCC2)nn1 (stereo partly specified)	-3.37%
COC1CN(CCO)S(=O)(=O)c2ccccc21 (stereo unspecified)	3.54%
O=C(NC1CC1)c1nc(COc2ccc3c(c2)OCO3)no1	3.97%
COC(=O)N1CCC(CNC(=O)C2CCN(S(C)(=O)=O)CC2)CC1	-2.72%
O=C(CC1CCC2(CC1)CCN(Cc1nccs1)CC2)N1CC=CC1	-4.35%
CCc1ccc(-n2c(=O)[nH]c3nc(N4CCSCC4)ncc3c2=O)cc1	-4.14%
N#Cc1cc(C#N)c(SCC(=O)Nc2ccc(F)cc2)nc1N	-0.506%
CCN(CC)c1ncnc2c(C)nn(CC)c12	-2.01%
Cc1cn[nH]c1C1COCCN1Cc1c[nH]cn1 (stereo unspecified)	-1.3%
Cc1cccc(-c2nccnc2C2CCCN(C)C2)c1C (stereo unspecified)	5.62%
CC(=O)N1CCCC1c1ccc(CN2CCOCC2)cn1 (stereo unspecified)	5.83%
Cc1noc(C)c1-c1ccnc(C2CCN(S(=O)(=O)N(C)C)CC2)c1	-25%
CNc1cncc(C2CCCN2S(=O)(=O)c2ccc(F)cc2)n1 (stereo unspecified)	-3.21%
COc1ccc(CN2CCC(c3nccnc3-n3ccnc3)CC2)cc1	-27.4%
CN(C)Cc1ccnc(C2CN(Cc3nccs3)CCO2)n1 (stereo unspecified)	-2.61%
CNC(=O)C1(c2cnccn2)CCCN1C(=O)c1ccccc1 (stereo unspecified)	-20.6%
CNc1cccc(C2CCCN(C(=O)c3cccnc3)C2)n1 (stereo unspecified)	-16.6%
CN(C)Cc1ccnc(C2CCCN2Cc2ccc3ncccc3c2)n1 (stereo unspecified)	0.026%
COc1cc2nc3n(c(=O)c2cc1OC)CCN(C(=O)C1CC1)CC3	-13.6%
CC(C)C(=O)N1CCC(c2nc(O)cc(-c3ccncc3)n2)CC1	-5.41%
COc1ccc(CN2CC[C@H](NC(C)=O)[C@@H](O)CC2)c(OC)c1	-7.49%
CCOC(=O)[C@H]1CNC[C@@H]1C(F)(F)F	7.06%

Compound	cytotoxicity at 10 µM
O=c1cc(CN(CCO)C2CC2)nc2ccc(Br)cn12	12.5%
COc1ccc2c(c1)OCC(CNC1CCc3ncnn3C1)=C2 (stereo unspecified)	4.4%
CC(C)c1nn(C)c(N(C)C)c1CNC1CCCOc2ccccc21 (stereo unspecified)	-13.1%
CC(C(=O)Nc1cccc(C(F)(F)F)c1)N(C)CCN1CCOCC1 (stereo unspecified)	9.54%
Cc1noc(C(C)N2CCC(c3nc4ccccc4[nH]3)CC2)n1 (stereo unspecified)	-6.4%
N#Cc1ccc(Cl)cc1N1CCC(OC2CCOCC2)CC1	3.99%
Cc1cc(C2CCCN2C(=O)CN2CCc3ccccc32)on1 (stereo unspecified)	2.74%
COC(CNC(=O)CNC(=O)c1ccccc1)c1cccc(Cl)c1 (stereo unspecified)	5.61%
Cc1csc(CNCC2CCCN(C(=O)OC(C)(C)C)C2)n1 (stereo unspecified)	-6.82%
Cc1nnc2n1CCN(CC(=O)NC(C)c1cccc3ccccc13)C2 (stereo unspecified)	7.15%
COC(C(=O)NC1CCN(S(C)(=O)=O)CC1)c1ccccc1 (stereo unspecified)	-4.68%
CCc1nc(C2CCCN(c3nccc(N4CCCC4)n3)C2)no1 (stereo unspecified)	19%
CS(=O)(=O)CCC(=O)Nc1cc(Cl)c(Cl)cn1	4.52%
CCOc1cncc(N2CCOCC2)n1	3.18%
CNS(=O)(=O)c1cccc(C(C)NCc2ccc(C)o2)c1 (stereo unspecified)	-3.69%
O=C(CCNS(=O)(=O)c1ccc(F)c(F)c1)NCc1ccoc1	11.2%
CC(C)(C)c1nnc(CNc2cc(F)ccc2OCC2CCCO2)o1 (stereo unspecified)	3.06%
O=C(C(CNCc1ccccc1O)c1ccccc1)N1CCOCC1 (stereo unspecified)	-0.138%
COc1ccccc1C1(CNc2ccnc(C(=O)N(C)C)c2)CC1	-1.67%
COCCNC(=O)c1cc(F)ccc1NS(C)(=O)=O	-1.23%
NS(=O)(=O)NCC1(c2ccccc2Br)CC1	2.91%
Cc1cccc(C2CCCN2Cc2nc(N)nc(N(C)C)n2)c1C (stereo unspecified)	-12.5%
O=C(NCC1(Sc2ccccc2)CC1)c1ccc(=O)[nH]n1	1.52%

Compound	cytotoxicity at 10 µM
Cc1nc(NC(=O)NC(CS(C)(=O)=O)c2ccccc2)sc1C (stereo unspecified)	-1.32%
CN1CCN(c2ccc(Cl)cc2NC(=O)c2ccco2)CC1	-2.14%
CN1CCN(c2ccccc2NC(=O)NCCc2ccc(O)cc2)CC1	-0.37%
CCN(CCC(=O)OC)S(=O)(=O)c1cnc2c(c1)c(C)nn2C	-15.2%
COCCN1CCC(c2nc3ccccc3[nH]2)CC1	0.575%
CCCn1nnnc1CN(c1ccc(C)cc1)C(C)C	4.15%
CC(=O)NCC1CCN(C(=O)c2c[nH]c3cc(Cl)ccc23)CC1	7.07%
COC(=O)c1cccc(NC(=O)CN2CCN(S(C)(=O)=O)CC2)c1	11.3%
Cc1cc(CN2CCc3nn(C(C)C)c(=O)cc3C2)no1	-13.8%
Cc1cc(CNC(=O)NC(C)c2ccc(N3CCOCC3)cc2)no1 (stereo unspecified)	-17.4%
O=C(NCc1ccccc1F)N1CCC(C2OCCO2)CC1	2.76%
Cc1csc2ncc(-c3ccnc(N4CCN(C)CC4)n3)c(=O)n12	9.43%
CCn1ncnc1CN1CCc2[nH]cnc2C1c1ccccn1 (stereo unspecified)	-9.38%
CCc1noc(C2CC(=O)N(CCN(C)C)C2)n1 (stereo unspecified)	-10.1%
CC(C)c1cc(C(=O)N2CCNCC2C(=O)NCc2ccncc2)on1 (stereo unspecified)	-7.6%
O=C(C(c1ccc(F)cc1)N1CCCCC1)N1CCn2cncc2C1 (stereo unspecified)	-0.628%
c1cn(-c2ccc(CN3CCCC3)cc2)c(-c2cc3n(n2)CCNC3)n1	-14.3%
CN1CCC(n2nc(Cc3cccc(Cl)c3)nc2Cn2ccnc2)CC1	10.8%
O=C(NC1CCCN(CCCc2ccccc2)C1)c1ccc(Cl)s1 (stereo unspecified)	57.5%
CCC[C@@H]1CN(Cc2cc3c(cc2OC)OCO3)C[C@H]1C(=O)O	-2.7%
O=C(O)CSc1nnc(-c2ccco2)n1-c1ccccc1C(F)(F)F	3.41%
CC1(C)Cc2c(cnn2-c2cccc(F)c2)C(NC2CCSCC2)C1 (stereo unspecified)	-142%
Cc1nn(C)cc1-c1ccnc(N(C)Cc2cccs2)n1	19%

Compound	cytotoxicity at 10 µM
CC(=O)N1C[C@H]2CNC[C@@]2(C(=O)NCCCOc2cccnc2)C1	-7.52%
O=C1CC[C@H]2CN(Cc3ncc[nH]3)CC[C@H]2N1CC1CCNCC1	11.6%
Cc1ccc(C(=O)N2CCC3(CC2)c2ccccc2[C@@H](N)[C@@H]3O)cc1F	-0.685%
CC(=O)N1CCN(Cc2c(C)sc3ccccc23)CC(O)C1 (stereo unspecified)	14.4%
Cc1ccc(-n2cc(CN3CCOCC(CN(C)C)C3)cn2)cc1C (stereo unspecified)	-19.8%
COc1cc(F)ccc1C(C(=O)O)N(C)CCN1CCOCC1 (stereo unspecified)	-12.9%
CN(Cc1ccc(OCC(=O)N2CCOCC2)cc1)S(C)(=O)=O	4.64%
COc1cccc(-c2ncc(CN3CCOCC(O)C3)s2)c1 (stereo unspecified)	-7.19%
COCc1nc2ncc3c(=O)n(-c4ccc(C(C)=O)cc4)ccc3n2n1	-7.03%
CCOC(=O)C1(Cc2ccccc2)CCCN(Cc2nccn2CC)C1 (stereo unspecified)	8.82%
CC(C)c1nccn1-c1cccc(C2CCCN(C3CCCC3)C2)n1 (stereo unspecified)	7.1%
Cc1cccc(C(=O)NCc2cccnc2N(C)C)n1	0.72%
CC(Nc1cccc(CN2CCOC2=O)c1)C(=O)Nc1ccccc1 (stereo unspecified)	-6.42%
CC(O)CN1CCC(CNCc2cccc(OC(F)(F)F)c2)CC1 (stereo unspecified)	-7.95%
O=C(CCc1nccs1)N1CCN(c2ccc(Cl)cn2)CC1	0.665%
CCSc1ccc(NC(=O)N2CCCC2c2ccncc2)cn1 (stereo unspecified)	-8.88%
Cc1nnc(N2CCCC(CS(N)(=O)=O)C2)c(C#N)c1C (stereo unspecified)	2.86%
Cc1oc(C(=O)O)cc1S(=O)(=O)Nc1ccc(Cl)c(F)c1	-5.92%
CCn1c(C(=O)N2CCN(CC(C)O)CC2)cc2ccccc21 (stereo unspecified)	-8.96%
Cc1cc(C(=O)N2CCCCC2c2nc(C)cs2)[nH]n1 (stereo unspecified)	-8.13%
Cn1ccnc1CN1CCN(Cc2cc(C#N)ccc2F)CC1	-4.52%
COc1c(CNC2CCCc3ccccc32)c(C(C)C)nn1C (stereo unspecified)	-2.9%
Nc1nc(CN2CCCC(Cn3cncn3)C2)nc2ccccc12 (stereo unspecified)	-8.21%

Compound	cytotoxicity at 10 µM
CC(C)NC(=O)CS(=O)(=O)Cc1cc(Cl)c2c(c1)OCCO2	-4.53%
Cc1cnn(CC2CN(CC(=O)N(C)Cc3cccs3)CCO2)c1 (stereo unspecified)	6.28%
CCCc1n[nH]c(C2CN(CCCS(C)(=O)=O)CCO2)n1 (stereo unspecified)	-2.38%
O=C(NCc1nnc2n1CCCCC2)N1CCc2sccc2C1	0.553%
COc1ccc(F)cc1C(=O)N(C)Cc1cc(C)on1	0.35%
CNCc1ccc([C@@H]2CN(C(C)=O)C[C@H]2C(=O)N(C)C)cc1	3%
COc1ccc(CN(Cc2cncn2C)CC2CCCO2)cc1 (stereo unspecified)	-4.47%
Cc1cccc(CN(Cc2cccnc2)C2CC(C)(C)NC(C)(C)C2)n1	-5.11%
CC(=O)N1[C@H](Cn2cncn2)C[C@@H]2CN(Cc3cccnc3)CC[C@@H]21	3.16%
Cc1csc(CN2CCC[C@]3(C[C@H](Oc4ccccn4)CO3)C2)n1	-14%
Cn1ccnc1CN1CCC2(CCC(=O)N2CCN2CCCC2)CC1	-0.171%
c1cnc(N2CCO[C@H]3CN(CC4CC4)C[C@H]32)nc1	5.03%
CN(C)C(=O)CC1CC2(CCN(CC3CC3)CC2)c2cc(F)ccc21 (stereo unspecified)	3.37%
Cc1ccc(N2CC[C@H]3OCC[C@@]3(C(=O)NC(C)C)C2)nn1	-11.7%
O=C(c1ccno1)N1CCc2ncnc(-c3ccncc3)c2CC1	6.59%
Cn1nnc2c1CCN(Cc1ccncc1)C2COCC1CC1 (stereo unspecified)	5.29%
Cc1ccc(N2CCC3(CCN(C(=O)N(C)C)CC3)CC2)nn1	5.73%
COc1ccc(N2CCN(C(=O)C3[C@H]4CNC[C@@H]34)CC2(C)C)cc1 (stereo partly specified)	12.1%
CNCc1cc(F)ccc1Oc1ccc(Cl)cc1	-8.74%
